Data from ChEMBL document CHEMBL3112425, “Design, synthesis, and structure-activity relationship studies of a potent PACE4 inhibitor” (J Med Chem, 2014).

What was measured:
[1] = Acute toxicity in human DU145 cells assessed as cell death/lysis at 100 uM after 4 hrs by LDH assay; format: cell-based, DU-145; conditions: read-out: INH
Summary of the method: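 DU145 cells (RPMI 1640, 5% FBS, 37 °C, 5% CO2) plated; 24 h later peptides added at 100 μM. After 4 h, release of lactate dehydrogenase into the medium was quantified enzymatically with a commercial LDH cytotoxicity kit as the measure of acute membrane damage/lysis.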

PC-3 = assay: Cytotoxicity against human PC3 cells up to 350 uM after 72 hrs by MTT assay; format: functional
Summary of the method: (§1)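 Prostate cancer cells were kept in RPMI 1640 at 37 °C, 5% CO2, with 5% FBS for DU145 and 10% FBS for LNCaP and PC3. After 24 h, medium was changed and peptides added at various concentrations, up to 350 μM. Viability was read by MTT after 72 h treatment. IC50 from dose–response curves, triplicate, mean ± SEM.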

LNCaP = assay: Cytotoxicity against human LNCAP cells up to 350 uM after 72 hrs by MTT assay; format: functional; summary of the method: as §1
DU-145 = assay: Cytotoxicity against human DU145 cells up to 350 uM after 72 hrs by MTT assay; format: functional; summary of the method: as §1
Furin = Furin (Homo sapiens, UniProt P09958); assay: Inhibition of human recombinant furin expressed in drosophila schneider 2 cells using pyroGlu-Arg-Thr-Lys-Arg-AMC as substrate after 1 hr
Summary of the method: (§2)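 Human enzymes were expressed in Drosophila S2 cells and purified. Fluorogenic pyroGlu-RTKR-AMC was used at fixed concentration with varied inhibitor, 37 °C over 1 h. Buffers: furin, 100 mM Hepes pH 7.5, 1 mM CaCl2, 1 mM β-mercaptoethanol, 1.8 mg/mL BSA; PACE4 and PC7, 20 mM Bis-Tris pH 6.5, 1 mM CaCl2, 1.8 mg/mL BSA; PC2, same buffer at pH 5.7. Ki from IC50 (Cheng–Prusoff), or apparent Ki (Morrison) for tight binders. Triplicate, mean ± SD.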

[2] = molecular target: T1, Proprotein convertase subtilisin/kexin type 6 (Homo sapiens, UniProt P29122); assay: Inhibition of human recombinant PACE4 expressed in drosophila schneider 2 cells using pyroGlu-Arg-Thr-Lys-Arg-AMC as substrate after 1 hr; summary of the method: as §2
T1 sequence (P29122 whole entry): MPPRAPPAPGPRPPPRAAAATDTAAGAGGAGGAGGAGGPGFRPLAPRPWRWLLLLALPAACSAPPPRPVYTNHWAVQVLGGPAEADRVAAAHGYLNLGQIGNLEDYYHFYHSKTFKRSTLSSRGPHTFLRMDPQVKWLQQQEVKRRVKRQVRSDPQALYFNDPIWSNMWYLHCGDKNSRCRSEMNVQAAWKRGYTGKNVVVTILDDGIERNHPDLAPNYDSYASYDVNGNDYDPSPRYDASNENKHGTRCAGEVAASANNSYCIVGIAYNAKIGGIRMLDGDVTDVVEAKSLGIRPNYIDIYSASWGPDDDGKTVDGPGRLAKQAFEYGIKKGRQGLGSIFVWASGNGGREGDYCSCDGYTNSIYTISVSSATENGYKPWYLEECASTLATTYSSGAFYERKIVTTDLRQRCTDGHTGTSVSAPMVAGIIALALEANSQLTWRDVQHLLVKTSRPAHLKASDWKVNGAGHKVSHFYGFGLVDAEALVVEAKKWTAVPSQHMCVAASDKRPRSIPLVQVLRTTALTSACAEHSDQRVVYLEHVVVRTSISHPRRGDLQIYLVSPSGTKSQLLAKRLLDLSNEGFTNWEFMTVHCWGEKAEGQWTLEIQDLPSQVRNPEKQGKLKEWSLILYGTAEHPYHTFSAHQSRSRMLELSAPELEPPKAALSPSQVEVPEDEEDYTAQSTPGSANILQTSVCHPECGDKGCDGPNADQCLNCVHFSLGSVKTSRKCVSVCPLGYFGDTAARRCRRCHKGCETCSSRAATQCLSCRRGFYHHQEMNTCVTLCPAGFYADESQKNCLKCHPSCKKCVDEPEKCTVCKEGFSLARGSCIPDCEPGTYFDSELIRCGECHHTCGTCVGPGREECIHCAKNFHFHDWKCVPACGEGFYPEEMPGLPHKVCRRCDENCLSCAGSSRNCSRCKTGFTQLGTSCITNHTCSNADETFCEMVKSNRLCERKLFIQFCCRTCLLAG

Furin, sequence (P09958 whole entry): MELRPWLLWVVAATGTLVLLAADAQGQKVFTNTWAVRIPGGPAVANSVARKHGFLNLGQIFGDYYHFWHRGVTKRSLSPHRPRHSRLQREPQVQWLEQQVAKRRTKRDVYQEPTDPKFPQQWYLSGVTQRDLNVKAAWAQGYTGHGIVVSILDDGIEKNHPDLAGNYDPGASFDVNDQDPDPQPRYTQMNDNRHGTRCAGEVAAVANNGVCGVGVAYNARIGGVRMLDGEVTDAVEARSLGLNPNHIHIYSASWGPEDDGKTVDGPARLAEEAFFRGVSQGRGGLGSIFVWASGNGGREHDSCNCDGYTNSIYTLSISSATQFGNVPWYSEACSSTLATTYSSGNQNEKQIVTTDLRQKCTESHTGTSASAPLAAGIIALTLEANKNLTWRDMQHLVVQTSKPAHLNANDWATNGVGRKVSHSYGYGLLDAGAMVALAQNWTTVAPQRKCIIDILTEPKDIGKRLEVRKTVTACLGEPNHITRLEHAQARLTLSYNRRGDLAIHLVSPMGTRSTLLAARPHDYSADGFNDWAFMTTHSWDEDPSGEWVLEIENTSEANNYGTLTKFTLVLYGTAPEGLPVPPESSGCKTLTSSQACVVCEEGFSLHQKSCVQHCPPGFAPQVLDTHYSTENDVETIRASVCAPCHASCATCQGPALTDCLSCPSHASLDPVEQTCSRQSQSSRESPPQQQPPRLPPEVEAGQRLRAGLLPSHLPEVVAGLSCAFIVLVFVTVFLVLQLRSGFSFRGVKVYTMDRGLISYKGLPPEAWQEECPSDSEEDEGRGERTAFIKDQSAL

CC(=O)N[C@H](CC(C)C)C(=O)N[C@H](CC(C)C)C(=O)N[C@H](CC(C)C)C(=O)N[C@H](CC(C)C)C(=O)N[C@@H](CCCNC(=N)N)C(=O)N[C@H](C(=O)N[C@@H](CCCCN)C(=O)N[C@@H](CCCNC(=N)N)C(N)=O)C(C)C
cytotoxicity at 4 h, 100 µM [1]: < 5%
inhibition (INH) (PC-3): <50%
inhibition (INH) (LNCaP): <50%
inhibition (INH) (DU-145): <50%
Ki (Furin): 7.3 µM
Ki [2]: 14 µM
